The source of these data is publication PMC4303578 (Chemical Science, 2014).

The structures appear in SMILES notation.

The test system of this experiment is His6–FzmG. Put plainly: O2 consumption, Hansatech O2 electrode. The format is biochemical. The conditions noted are these: alpha-KG 1 mM (saturating), Fe(II). The method, boiled down:
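Apparent steady-state kinetics by Clark-type O2 electrode. Phosphonic acid substrate concentration varied; α-KG held at 1 mM (saturating). Enzyme held constant at 3.7 μM for most substrates and 9.25 μM for one. Reactions were started by adding enzyme. Initial O2-consumption rates were measured in triplicate. Km was taken from nonlinear Michaelis–Menten regression.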

With `O=P(O)(O)CCO` [2-HEP], the Michaelis constant (Km) (3.7 μM enzyme) is 210 ± 40 µM. Still for that read-out and setting: to `COC(=O)CP(=O)(O)O` [Me-PnA] belongs 80 ± 20 µM; to `O=CCP(=O)(O)O` [PnAA], 800 ± 300 µM. As to `O=C(O)CP(=O)(O)O` [PnA], the Michaelis constant (Km) (9.25 μM enzyme) amounted to 8000 ± 1000 µM.

Broadly, the Km is the substrate concentration at which the rate is half of its maximum.
